The source made the active and inactive calls. No cut-off for these calls is given here.
Legend:
[1] = molecular target: T1, Prostaglandin G/H synthase 2 (Homo sapiens) (UniProt P35354); assay: The inhibitory activity against cyclooxygenase Prostaglandin G/H synthase 2 (COX-2) measured as PGE-2 production after stimulation by lipopolysaccharide (LPS) using human Whole blood assay:NI means no inhibition
T1 sequence (whole entry): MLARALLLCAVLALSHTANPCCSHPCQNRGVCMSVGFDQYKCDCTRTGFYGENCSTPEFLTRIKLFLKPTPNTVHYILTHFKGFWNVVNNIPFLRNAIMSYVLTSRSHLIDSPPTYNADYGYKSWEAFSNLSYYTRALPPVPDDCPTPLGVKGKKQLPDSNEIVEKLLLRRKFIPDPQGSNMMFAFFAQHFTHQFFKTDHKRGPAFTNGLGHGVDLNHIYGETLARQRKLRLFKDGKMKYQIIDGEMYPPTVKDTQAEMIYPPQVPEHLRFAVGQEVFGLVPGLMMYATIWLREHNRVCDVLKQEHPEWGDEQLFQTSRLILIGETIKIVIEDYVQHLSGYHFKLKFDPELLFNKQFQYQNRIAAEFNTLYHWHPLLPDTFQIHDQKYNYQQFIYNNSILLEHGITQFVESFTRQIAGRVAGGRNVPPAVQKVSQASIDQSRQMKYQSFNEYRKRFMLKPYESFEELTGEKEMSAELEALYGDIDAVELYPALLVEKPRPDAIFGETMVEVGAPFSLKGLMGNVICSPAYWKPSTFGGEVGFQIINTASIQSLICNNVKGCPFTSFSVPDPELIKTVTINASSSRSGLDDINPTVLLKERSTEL

[2] = molecular target: T2, Prostaglandin G/H synthase 1 (Homo sapiens, UniProt P23219); assay: The inhibitory activity against Prostaglandin G/H synthase 1 measured as TXB2 production after blood coagulation using human Whole blood assay: NI means no inhibition
Summary of the method: (§1)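 Human whole blood; COX-1 activity read as TXB2 produced during blood coagulation. Each drug run in triplicate over 100 to 0.01 μM. IC50 calculated from the concentration series. No inhibition at 100 μM recorded as ni.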

Rattus norvegicus [3] = assay: The percentage growth of paw after injection of carrageneen at a dose of 30 mg/kg dose; assay type: functional
Summary of the method: (§2)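 Wistar rats (250 g) given drug intraperitoneally, 10 or 30 mg/kg, from a 10 mg/mL DMSO solution. After 1 h, 0.1 mL 1% lambda carrageenan was injected into the right hind paw plantar region. At 3 h, rats were euthanized with nembutal (100 mg/kg) and paws cut at the ankle. Swelling was taken as % weight increase over the control paw. Mean ± SD, n = 6.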

Rattus norvegicus [4] = assay: The percentage growth of paw after injection of carrageneen at a dose of 10 mg/kg dose; assay type: functional
Summary of the method: as §2

[5] = molecular target: T2, Prostaglandin G/H synthase 1; assay: The inhibitory activity against cyclooxygenase Prostaglandin G/H synthase 1 measured as TXB2 production after blood coagulation using human Whole blood assay: NI means no inhibition
Summary of the method: as §1

[6] = molecular target: T2, Prostaglandin G/H synthase 1; assay: The inhibitory activity against Prostaglandin G/H synthase 1 measured as TXB2 production after blood coagulation using human Whole blood assay
Rattus norvegicus [7] = assay: The percentage growth of paw after injection of carrageneen at a dose of 30 mg/kg dose; Toxic; assay type: functional, organism-based; design: dose 30 mg/kg
Summary of the method: as §2

[8] = molecular target: T3, Prostaglandin G/H synthase 2 (Homo sapiens, UniProt P35354); assay: The inhibitory activity against cyclooxygenase Prostaglandin G/H synthase 2 (COX-2) measured as PGE-2 production after stimulation by lipopolysaccharide (LPS) using human Whole blood assay
T3 sequence (P35354 whole entry): T1 sequence (whole entry)

T2 sequence (P23219 whole entry): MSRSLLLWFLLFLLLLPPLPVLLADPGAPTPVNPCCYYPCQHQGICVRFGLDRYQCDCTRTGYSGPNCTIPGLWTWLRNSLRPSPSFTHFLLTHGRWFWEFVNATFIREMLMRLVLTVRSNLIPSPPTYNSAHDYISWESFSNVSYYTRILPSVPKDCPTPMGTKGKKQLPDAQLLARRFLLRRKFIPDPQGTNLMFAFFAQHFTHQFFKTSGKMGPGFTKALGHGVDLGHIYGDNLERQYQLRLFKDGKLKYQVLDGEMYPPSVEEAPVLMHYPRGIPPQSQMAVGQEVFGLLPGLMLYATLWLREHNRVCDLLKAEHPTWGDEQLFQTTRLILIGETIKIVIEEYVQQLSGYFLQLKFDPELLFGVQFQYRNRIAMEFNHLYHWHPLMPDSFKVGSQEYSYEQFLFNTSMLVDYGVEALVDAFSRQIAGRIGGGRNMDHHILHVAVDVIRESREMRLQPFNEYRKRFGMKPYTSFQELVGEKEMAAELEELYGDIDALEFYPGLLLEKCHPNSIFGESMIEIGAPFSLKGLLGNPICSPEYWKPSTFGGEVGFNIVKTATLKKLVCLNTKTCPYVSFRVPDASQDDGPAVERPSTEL

| Compound | Growth (Rattus norvegicus [3]) | Growth (Rattus norvegicus [4]) | further results |
| --- | --- | --- | --- |
| CS(=O)(=O)Nc1cccnc1Oc1ccccc1 |  |  | inhibition [1]: inactive; inhibition [2]: inactive |
| O=S(=O)(Nc1ccncc1Oc1ccccc1)C(F)(F)F | 54.1% | 74.7% |  |
| CN(c1ccc([N+](=O)[O-])cc1Oc1ccccc1)S(C)(=O)=O | 65.6% | 84.6% | NI [5]: inactive |
| CS(=O)(=O)Nc1ccc([N+](=O)[O-])cc1Oc1ccccc1 [NIMESULIDE] | 54% | 58% |  |
| CS(=O)(=O)Nc1ccncc1Oc1ccccc1 |  |  | IC50 [6]: 4.9 µM; Growth (Rattus norvegicus [7]): Toxic; IC50 [8]: 37.5 µM |
